# Screening results: PubChem BioAssay, several laboratories
# RAM inhibit: yeast RAM network inhibition; S. cerevisiae dse1pr::URA3 reporter, 5-FOA growth OD615, 2 d; analog-sensitive cbk1-as2 kinase mutant strain; 190,000 tested, 1.8% active; AID 868; inhibition, % at 50 µM;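 active = inhibition above a set limit, 3 SD over mean compound inhibition, cut at about 8.4% in these data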;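 also: 0% = DMSO-only wells with no growth and 100% = 10 µM 1-NA-PP1 full growth; inhibition rescues growth on 5-FOA so higher OD means more RAM inhibition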
# L major viab: inhibitors of Leishmania major promastigote growth; Leishmania major promastigotes, resazurin fluorescence viability; inhibition, % at 10 µM; 200,000 tested, 9% active; AID 1063; in the data active = inhibition above about 50%;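 also: promastigotes grown with compound for 44 hours at 28 °C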
# WT yeast gro inh: growth inhibition of WT yeast, mitochondrial fusion screen; mitochondrial fusion phenotypic screen, WT strain; inhibition, % at 10 µM; 190,000 tested, 2.1% active; AID 1362; in the data active = inhibition above about 58%; tested in S. cerevisiae
# ABCG2 inh: human ABCG2 inhibition, ABCB1 as counter-screen; Q9UNQ0; IgMXP3 cells, JC-1 efflux, flow cytometry; inhibition, % at 6.6 µM; 190,000 tested, 0.1% active; AID 1325;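 active = inhibition above 80%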;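 also: 0% = DMSO and 100% = nicardipine control wells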
#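 Measure – % inhibition of efflux relative to nicardipine and DMSO · Test system – ABCG2 IgMXP3 and barcoded ABCB1 CCRF-Adr cell mix · Control set – nicardipine as high control, DMSO as low control · Compound – one concentration, 6.6 µM final · Signal – flow cytometry of retained JC-1 fluorescence · Timing – 10 min exposure at 25 °C with rotation, no wash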
# ABCB1 inh: human ABCB1 inhibition, ABCG2 as counter-screen; 190,000 tested, 0.067% active; AID 1326; inhibition, % at 6.6 µM; CCRF-Adr cells, JC-1 efflux, flow cytometry; P08183; in the data active = inhibition above about 40%;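 also: 0% = vehicle and 100% = reference inhibitor; higher value means more JC-1 retained so stronger ABCB1 efflux block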
# Starred values were filed as active, the others as inactive; · = no result shown; + = active, no number. A selection: hits, their analogues and other compounds. The true share with any hit is near 12%.
SMILES,RAM inhibit,L major viab,WT yeast gro inh,ABCG2 inh,ABCB1 inh
NNC(=O)c1ccc(CSc2cccc3cccnc23)cc1,0,-12,11,0,0
CC(=O)NC(Cc1ccccc1C)C(=O)NC1CCN(C(=O)c2ccc(C)cc2)CC1 (centres undefined),1,-4,13,14,1
Cc1cc(C)cc(-n2c(C)cc(/C=C3\C(=N)N4N=C(CC(C)C)SC4=NC3=O)c2C)c1,5,3,-2,1,0
CC(C)(C)c1cc(=O)n(-c2ccccc2)[nH]1,0,-3,-6,0,0
COc1ccccc1N/C(=N/c1nc(C)cc(C)n1)NC(C)=O,0,61*,-5,33,1
CN(CC1CCCO1)S(=O)(=O)c1ccc(C(=O)Nc2nc(-c3ccccn3)cs2)cc1 (centres undefined),0,100*,12,1,1
COC(=O)C1=CN(C2CC2)C=C(C(=O)OC)C1c1ccc(C(F)(F)F)cc1,2,88*,11,1,0
Cc1cc(C)cc(NC(=S)Nc2cccc3cnccc23)c1,1,28,65*,-2,0
O=C1CC(N(CCc2ccccc2)C(=S)Nc2ccccc2)C(=O)N1c1ccccc1 (centres undefined),8,29,71*,-8,-1
O=c1c2ccccc2[nH]c(=S)n1CCCN1CCOCC1,3,7,16,3,0
COc1ccccc1CNC(=O)C(NC(=O)c1ccccc1)C(C)C (centres undefined),1,7,3,4,2
CCN1CCCC1CNC(=O)C1CCN(C(=O)c2cc3sccc3n2Cc2ccc(F)cc2)CC1 (centres undefined),0,90*,1,11,-2
COc1ccc(C(=O)/C=C/C(=O)N(Cc2ccccc2)C(C(=O)NC2CCCCC2)c2ccncc2)c(O)c1 (centres undefined),0,93*,-2,3,11
CC(=O)c1ccc(N2CCN(C(=O)c3ccc(Cn4c(=S)[nH]c5ccc(N6CCOCC6)cc5c4=O)cc3)CC2)cc1,9.4*,98*,-7,1,0
Cc1ccc(CN2CCN(C(=O)c3ccncc3)CC2)cc1,3,-5,-12,-1,0
CN1C=C/C(=C\c2cc[n+](C)c3ccccc23)c2ccccc21,0,101*,69*,-4,0
O=C(CC(c1ccco1)S(=O)(=O)c1ccccc1)c1ccc(F)cc1 (centres undefined),3,-3,8,7,0
Cc1ccccc1CSc1nnc(-c2ccncc2)o1,0,-10,-3,24,1
CC(=C\C(=O)O)/C(=C/c1ccc(C)o1)C(=O)O,3,-5,-2,1,0
CC1CCCC(NC(=O)NC(=O)CCl)C1C (centres undefined),1,99*,-12,-1,0
CCOCCCNC(=S)Nc1ccc2nc(N3CCCC3)cc(C)c2c1,1,100*,6,12,8
Clc1ccc(CN2CCN(c3ncnc4scc(-c5cccs5)c34)CC2)cc1,0,8,60*,2,2
CCCCNC(=O)CN1C(=O)NC(CCc2ccccc2)C1=O (centres undefined),0,14,10,3,0
O=c1c2ccccc2nnn1COc1cccc(Cl)c1,0,9,-26,11,2
Cc1cccc(N2CCN(c3cccc(C)c3)C2c2cccnc2)c1,5,99*,37,1,-2
SMILES,RAM inhibit,L major viab,WT yeast gro inh,ABCG2 inh,ABCB1 inh
O=C(NCc1ccccc1)c1ccc(Br)o1,1,-7,-12,0,0
CCOC(=O)c1cnc(-n2nc(C)cc2C)nc1NC1CCCCC1,-2,100*,82*,1,0
CCOCCCNCc1cccc(OC)c1,-1,82*,-1,1,0
CCOC(=O)c1c(CNc2ccncc2)n(C)c2cc(Br)c(O)cc12,0,5,8,2,2
O=C(/C=C/c1ccc(Cl)cc1Cl)NCCN1CCOCC1,1,71*,12,7,0
CCCOc1ccc(-c2c(C(=O)N/N=C/c3ccc(OC)cc3)nnn2-c2nonc2N)cc1,8,21,-1,2,0
CCCn1c(=O)n(C)c(=O)c2c(SCC(=O)NC34CC5CC(CC(C5)C3)C4)nc(CC(C)C)nc21,3,39,21,18,10
COc1cccc(C2C3=C(CCCC3=O)NC3=C2C(=O)c2ccccc23)c1 (centres undefined),3,13,17,-4,-2
O=C(OCCN1C(=O)c2cccc3c(N4CCOCC4)ccc(c23)C1=O)c1cc(Cl)cc(Cl)c1,8.5*,71*,23,-7,4
COc1cccc(CC2(CO)CCCN(Cc3cc4ccccc4[nH]3)C2)c1 (centres undefined),1,74*,16,1,1
O=C(c1ccccc1)c1ccc(OC(=O)N2CCOCC2)cc1,0,-3,1,2,0
Cc1ccccc1NC(=S)NC1(C)CCS(=O)(=O)C1 (centres undefined),1,54*,-7,-3,0
CNc1ccc(C(O)(C(F)(F)F)C(F)(F)F)cc1C(O)(C(F)(F)F)C(F)(F)F,1,98*,56,8,1
O=C(Nc1nc2ccccc2[nH]1)c1ccccc1F,0,34,63,35,0
COc1cc2nc(-c3ccccc3)nc(N3CCCC3)c2cc1OC,1,48,31,46,3
CCOc1ccc(NC(=S)NNc2ccnc3cc(Cl)ccc23)cc1,2,42,10,-3,-1
Cc1sc2ncn(CC(=O)NCCCC(=O)N3CCN(Cc4ccc5c(c4)OCO5)CC3)c(=O)c2c1C,3,-14,-5,0,1
CC(C(=O)OCC(=O)Nc1cccc(S(=O)(=O)N(C)C)c1)N1C(=O)c2ccccc2C1=O (centres undefined),0,-1,-14,6,2
O=c1c2sccc2n(Cc2cc(=O)n3ccccc3n2)c(=O)n1-c1ccccc1,2,32,-6,52,2
COc1ccc(S(=O)(=O)CC2(O)CCN(C(=O)CC(C)C)CC2)cc1,0,-8,-6,0,0
Nc1nonc1NC(=O)NN=C1CCCCC1,0,-4,-17,3,0
NC(=O)C1=NOC(CNc2ncc(C(F)(F)F)cc2Cl)C1 (centres undefined),0,-1,-10,-1,0
O=C(CCNc1cccc(Cl)c1)c1ccco1,-1,83*,-1,34,1
COc1ccccc1NS(=O)(=O)c1cc(NC(=O)c2cccs2)ccc1N1CCCC1,5,94*,17,-4,-1
Cc1nn(-c2ccccc2)c(Cl)c1/C=N/NC(=O)CNc1n[nH]c(=O)[nH]c1=O,2,-9,4,1,1
CC(=O)c1cccc(N(C(=O)Cn2nnc3ccccc32)C(C(=O)NCC2CCCO2)c2ccc(N3CCOCC3)cc2)c1 (centres undefined),11*,0,-14,0,0
